Measured values: ChEMBL document CHEMBL1149179, “Synthesis and biological evaluation of a new class of geldanamycin derivatives as potent inhibitors of Hsp90” (J Med Chem, 2004)

Columns and labels:
[1] = molecular target: T1, Heat shock protein HSP90 (Homo sapiens, UniProt P07900+P08238); test: […] human epidermal growth factor 2 (Her-2) degradation in MCF-7 cells; type: cell-based; details: mcf7
Summary of the method: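 MCF7 cells in DMEM with 10% FBS and 10 mM HEPES, treated at 65–70% confluence with compound (1000 nM down to 3 nM, half-log steps) for 16 h. Trypsinized cells stained with PE anti-Her-2 or PE isotype control (1 µg/mL, 15 min). Flow cytometry with 10,000 events; control-subtracted mean fluorescence versus DMSO cells. EC50 = 50% Her-2 degradation; n = 2.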

[2] = molecular target: T1, Heat shock protein HSP90; test: Concentration required to inhibit biotin-GM binding to recombinant heat shock protein 90(rHsp90); type: protein assay
Summary of the method: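 rHsp90 coated in PBS overnight at 4 °C. Compound at 100–0.3 µM or DMSO for 60 min at 37 °C. Then 10 µM biotinylated geldanamycin 60 min and 20 µg/mL streptavidin-phycoerythrin 60 min, both at 37 °C, with washes between. Fluorescence read at ex 485/em 580 nm, minus an uncoated-well background. % binding inhibition calculated versus DMSO.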

[3] = molecular target: T1, Heat shock protein HSP90; test: Concentration required to inhibit Bis-ANS activity by recombinant heat shock protein 90 (rHSP90) conformational assay
Summary of the method: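 Compound at 100–0.3 µM or DMSO for 60 min at 37 °C, then bis-ANS (0.1 mM stock) for 30 min at 37 °C. Fluorescence read at ex 393/em 484 nm, minus a no-protein background. IC50 = 50% inhibition of bis-ANS signal versus DMSO; n = 2.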

[4] = molecular target: T1, Heat shock protein HSP90; test: Concentration of test compound required for half-maximal inhibition of binding of Heat shock 90 KD protein by MCF-7 cell lysate assay; type: cell-based
Summary of the method: (§1)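 Lysate incubated ± compound 30 min at 4 °C, then with biotin-GM on streptavidin magnetic beads 1 h at 4 °C. Beads washed three times and boiled in SDS sample buffer. Bound Hsp90 detected by Western blot and band quantitation. IC50 taken as half-maximal inhibition of binding.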

[5] = Ratio of inhibitory concentration of rHsp90 and cell lysate Hsp90
[6] = molecular target: T1, Heat shock protein HSP90; test: Concentration of test compound required for inhibition of binding of rHsp90 in MCF-7 cell lysate; type: cell-based; summary of the method: as §1
[7] = tested on: MCF7; test: Inhibitory concentration of compound against MCF-7 cells by MTS assay; type: functional, cell-based; details: Homo sapiens
Summary of the method: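 MCF7 cells seeded at 2000/well in DMEM with 10% FBS and left overnight to adhere; final culture volume 100 µL. Viability read with MTS/PMS (mixed 20:1, 20 µL per well) as A490 after 2-4 h, with cell-free medium plus MTS-PMS as background. % viable cells taken relative to untreated cells; IC50 is the concentration giving 50% viable cells; n = 2.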

SMILES | IC50 [1] | IC50 [2] | IC50 [3] | IC50 [4] | Ratio [5] | IC50 [6] | IC50 [7]
CO[C@H]1/C=C\C=C(/C)C(=O)NC2=CC(=O)C(NC(=O)c3ccc([N+](=O)[O-])cc3)=C(C[C@@H](C)C[C@H](OC)[C@H](O)[C@@H](C)/C=C(\C)[C@@H]1OC(N)=O)C2=O | 300 nM | 3500 nM | 2000 nM |  |  |  | 
CO[C@H]1/C=C\C=C(/C)C(=O)NC2=CC(=O)C(NC(=O)c3ccco3)=C(C[C@@H](C)C[C@H](OC)[C@H](O)[C@@H](C)/C=C(\C)[C@@H]1OC(N)=O)C2=O | 500 nM | 4000 nM | 4000 nM |  |  |  | 
CO[C@H]1/C=C\C=C(/C)C(=O)NC2=CC(=O)C(NC(=O)c3ccc(CN4CCCCC4)cc3)=C(C[C@@H](C)C[C@H](OC)[C@H](O)[C@@H](C)/C=C(\C)[C@@H]1OC(N)=O)C2=O | > 10000 nM | 2500 nM | 2100 nM |  |  |  | 
CO[C@H]1/C=C\C=C(/C)C(=O)NC2=CC(=O)C(c3ccccc3)=C(C[C@@H](C)C[C@H](OC)[C@H](O)[C@@H](C)/C=C(\C)[C@@H]1OC(N)=O)C2=O | 280 nM | 3000 nM | 3000 nM | 70 nM | 43 |  | 
CO[C@H]1/C=C\C=C(/C)C(=O)NC2=CC(=O)C(NC(=O)c3ccc(CN4CCc5ccccc5C4)cc3)=C(C[C@@H](C)C[C@H](OC)[C@H](O)[C@@H](C)/C=C(\C)[C@@H]1OC(N)=O)C2=O | 200 nM | 1000 nM | 1500 nM |  |  |  | 
CO[C@H]1/C=C\C=C(/C)C(=O)NC2=CC(=O)C(NC(=O)c3ccc(CN4CCN(C)CC4)cc3)=C(C[C@@H](C)C[C@H](OC)[C@H](O)[C@@H](C)/C=C(\C)[C@@H]1OC(N)=O)C2=O | 800 nM | 5000 nM | 8000 nM | 120 nM | 67 |  | 
CO[C@H]1/C=C\C=C(/C)C(=O)NC2=CC(=O)C(NC(=O)C(C)=O)=C(C[C@@H](C)C[C@H](OC)[C@H](O)[C@@H](C)/C=C(\C)[C@@H]1OC(N)=O)C2=O | 1700 nM | 15000 nM | 20000 nM |  |  |  | 
CO[C@H]1/C=C\C=C(/C)C(=O)NC2=CC(=O)C(NC(=O)c3ccc(CN(C)C)cc3)=C(C[C@@H](C)C[C@H](OC)[C@H](O)[C@@H](C)/C=C(\C)[C@@H]1OC(N)=O)C2=O | 1700 nM | 17000 nM | 3000 nM |  | 200 | 15 nM | > 30000 nM
CO[C@H]1/C=C\C=C(/C)C(=O)NC2=CC(=O)C(NC(=O)c3ccc(CN4CCN(C5CCCCC5)CC4)cc3)=C(C[C@@H](C)C[C@H](OC)[C@H](O)[C@@H](C)/C=C(\C)[C@@H]1OC(N)=O)C2=O | 600 nM | 5500 nM | 5800 nM |  |  |  | 
CO[C@H]1/C=C\C=C(/C)C(=O)NC2=CC(=O)C(NC(=O)c3ccc(CN4CCN(c5ccc([N+](=O)[O-])cc5)CC4)cc3)=C(C[C@@H](C)C[C@H](OC)[C@H](O)[C@@H](C)/C=C(\C)[C@@H]1OC(N)=O)C2=O | 200 nM | 1000 nM | 1300 nM |  |  |  | 
CO[C@H]1/C=C\C=C(/C)C(=O)NC2=CC(=O)C(c3cccs3)=C(C[C@@H](C)C[C@H](OC)[C@H](O)[C@@H](C)/C=C(\C)[C@@H]1OC(N)=O)C2=O | 250 nM | 1700 nM | 1700 nM | 55 nM | 31 |  | 
CO[C@H]1/C=C\C=C(/C)C(=O)NC2=CC(=O)C(NC(=O)OCCCCN3CCOCC3)=C(C[C@@H](C)C[C@H](OC)[C@H](O)[C@@H](C)/C=C(\C)[C@@H]1OC(N)=O)C2=O | 500 nM | 1000 nM | 1000 nM | 10 nM | 100 |  | 
CO[C@H]1/C=C\C=C(/C)C(=O)NC2=CC(=O)C(NC(=O)c3cccc(CCl)c3)=C(C[C@@H](C)C[C@H](OC)[C@H](O)[C@@H](C)/C=C(\C)[C@@H]1OC(N)=O)C2=O | 1000 nM |  | 10000 nM |  |  |  | 
COc1cccc(C(=O)NC2=C3C[C@@H](C)C[C@H](OC)[C@H](O)[C@@H](C)/C=C(\C)[C@H](OC(N)=O)[C@@H](OC)/C=C\C=C(/C)C(=O)NC(=CC2=O)C3=O)c1 | 180 nM | 1300 nM | 900 nM |  |  |  | 
COc1ccccc1C(=O)NC1=C2C[C@@H](C)C[C@H](OC)[C@H](O)[C@@H](C)/C=C(\C)[C@H](OC(N)=O)[C@@H](OC)/C=C\C=C(/C)C(=O)NC(=CC1=O)C2=O | 180 nM | 1100 nM | 1000 nM |  |  |  | 
CCCN(CCC)Cc1ccc(C(=O)NC2=C3C[C@@H](C)C[C@H](OC)[C@H](O)[C@@H](C)/C=C(\C)[C@H](OC(N)=O)[C@@H](OC)/C=C\C=C(/C)C(=O)NC(=CC2=O)C3=O)cc1 | 500 nM | 3000 nM | 1200 nM |  |  |  | 500 nM
CO[C@H]1/C=C\C=C(/C)C(=O)NC2=CC(=O)C(NC(=O)c3ccc(CCl)cc3)=C(C[C@@H](C)C[C@H](OC)[C@H](O)[C@@H](C)/C=C(\C)[C@@H]1OC(N)=O)C2=O | 550 nM | 4000 nM | 2000 nM |  |  |  | 
CO[C@H]1/C=C\C=C(/C)C(=O)NC2=CC(=O)C(NC(=O)OCc3ccc(OC(C)=O)cc3)=C(C[C@@H](C)C[C@H](OC)[C@H](O)[C@@H](C)/C=C(\C)[C@@H]1OC(N)=O)C2=O | 50 nM | 1000 nM | 2500 nM |  |  |  | 40 nM
COc1ccc(C(=O)NC2=C3C[C@@H](C)C[C@H](OC)[C@H](O)[C@@H](C)/C=C(\C)[C@H](OC(N)=O)[C@@H](OC)/C=C\C=C(/C)C(=O)NC(=CC2=O)C3=O)cc1 | 400 nM | 5000 nM | 4000 nM |  |  |  | 
COc1ccc(N2CCN(Cc3ccc(C(=O)NC4=C5C[C@@H](C)C[C@H](OC)[C@H](O)[C@@H](C)/C=C(\C)[C@H](OC(N)=O)[C@@H](OC)/C=C\C=C(/C)C(=O)NC(=CC4=O)C5=O)cc3)CC2)cc1 | 220 nM | 3000 nM | 1500 nM |  |  |  | 
CO[C@H]1/C=C\C=C(/C)C(=O)NC2=CC(=O)C(NC(=O)c3ccccc3)=C(C[C@@H](C)C[C@H](OC)[C@H](O)[C@@H](C)/C=C(\C)[C@@H]1OC(N)=O)C2=O | 200 nM | 4000 nM | 3000 nM |  |  |  | 
C=CCNC(=O)NC1=C2C[C@@H](C)C[C@H](OC)[C@H](O)[C@@H](C)/C=C(\C)[C@H](OC(N)=O)[C@@H](OC)/C=C\C=C(/C)C(=O)NC(=CC1=O)C2=O | > 10000 nM | 35000 nM |  |  |  |  | 
CO[C@H]1/C=C\C=C(/C)C(=O)NC2=CC(=O)C(NC(=O)c3ccc(F)cc3)=C(C[C@@H](C)C[C@H](OC)[C@H](O)[C@@H](C)/C=C(\C)[C@@H]1OC(N)=O)C2=O | 250 nM | 1500 nM | 1500 nM |  |  |  | 
CO[C@H]1/C=C\C=C(/C)C(=O)NC2=CC(=O)C(NC(=O)c3cccs3)=C(C[C@@H](C)C[C@H](OC)[C@H](O)[C@@H](C)/C=C(\C)[C@@H]1OC(N)=O)C2=O | 400 nM | 2000 nM | 3000 nM | 40 nM | 75 |  | 
CCOC(=O)NC1=C2C[C@@H](C)C[C@H](OC)[C@H](O)[C@@H](C)/C=C(\C)[C@H](OC(N)=O)[C@@H](OC)/C=C\C=C(/C)C(=O)NC(=CC1=O)C2=O | 260 nM | 3000 nM | 3000 nM |  |  |  | 
